Data reported in PMC6743453 (Molecular Biology of the Cell, 2019).
“Also recorded” adds a separate entry of the source.

B1: DDB_G0275301: OCRL-Interacting Bar domain Protein of D. discoideum (protein)
chain: MFKKGLDVLSKTKNAAVSSMTELETESDEVQNAKVALKNMKWSIKLLIQLAKNYFATSDKQVQQGTAFSVILQRFSEKISHTNYIINQTLPLSDSLREVGEGIKNSSTYFQQYTQIFCDKFATNIEALYVGHVKKVATLEKQQEESRIKYNNALNYLKSTQKSGHTGTKLAEKTTEYENAKAYYEQISLNLISATNDMVNYVQREVAVQMKQFVAEQQLMVQECIKMWVIAENKLFNSQSPVNTTSTTSPNTYGDYNNNANTVNLSKLSLDKEEQPPQPYQPPQQHSPPQQTFHQSPPTDFSSQHQQYSFDQSSPQETYQPPQQQQPEGQKSPNPFDDKNPFDN
B2: DDB_G0280015: PH domain Interacting with OCRL, 741 amino acid protein of D. discoideum (protein)
chain: MESSSMTTNNNNNNSTISPSSSTTSISTSKNNDFLTLHKAYIDEWLMVSFLPILKTTYDGENNFYDISNLNIKNVNQRNIPFSEQLFALDRQFQNLINQWEKLSRSDQQRAAKIESYQQSFYTFIDRIKSTLEKTMVELGGSLEDSNFLAAAISLKEKQSKNKRLTIMARSRISPGGTSSTQYQHQMHLTGPISIVWNEILIIITRKVNEEVVRLQTENINNNIKNINNSEFNITNDIYQFNNNNLTQANKLEINNQRQKLYQQALSNIVPMLFEWRIMMANAQKVISEEKRFKVNPFIPTTVYDHNSSSFISAPILISTTNKTATTLLNNLNNNNIINNNNNNNNNNNNNNNNNNNNNNNNNSSSNSNNNNNSPISNSPSSSSPSPSSPTLTNRPSFINYDNQNNENNINNNNNNENNIGNNNINNNNSNENSDNKFSEEINISSSPPGTSGMTNSTSNLPTIASPTSWTKAVKRPAMSSSGGNIPILNNLGTSLNNNNNNKQIQDNNNNNLNTINANSNGNNNNSSNNVNSENNNIPTGGIIKQGWMKKRGTKNKSWKKRYFILDMKKTLRYYKDNSKIPHGNNSNNSGGGSSSNNNNCNSGNNNNGLNGGSGKGDQVNGNNISLPIGNNPHFHSSSGSGIPTTSPSMSSSSTSLENNDILSSFDHLKYKGSIDLYTSLVVAIKPSTFNVNINNSGSFKEDNNSYFGMDIITPSRTWNFCCESSKSMEDWLIVLKSANK
B3: GxcU: putative Rho-GEF of D. discoideum (protein)
chain: MDTKNKEILGSTIKAWIGRKRYKTMMVNKTNRDKVAKEILDTEQIYVRNLETIVQFYLKPLRNINPPLLSPKSIQIIFGHIEDLLSLNTELLTSIQDRMTTWYQDKRLGDIFTKMAPYLKVYTEYCGNYDKAVARLKQKSDESRDLQMFLKRVTSENSFGLDLNSLLVTPIQRIPRYKLLLQSLIQLTPVEFSDYPTLAKALENVALVADHINESIREKQNSEKILTIQKRFTGQCPPLLAPLRTFIREGSLTKVCRKDHKKRWFILFSDALVYGNRIDTAVGNPIYKFHRLLPLSNTKIANLDDTKHKNSFQLIHPIKSFTLIADTEQEKSSWMNSFSDAQNFLLRNEGSVARMNKQYRSINILKPKEEETVSTAPVWIPDSEAIQCMECTIKFTTIRRRHHCRRCGNVVCGKCSEQKWTLDQYKKDARVCKTCYNYLSISSSRSNENNVSSSNNLSTPTSTFTATTATATAPFGTLTDGASLADVSSDSEGEDNSSSINDSNPDMPIINGLSSIQIDNTPVILNTVNPSPPLLSQPQPQQPQQPQLQPLQQPLQQPPQPPQPPQTNHKSFIATHTAYNKENSLKSTSPSSSFIETSTSTSASTSTSTSTSTSTSTSTSTSTSTSTSNSTSNSTLTPGPPMLSKSNAGNSSLLDFCKSYIQNSPNVSPAKVEKHKHSSSSSSASNSPMQSRTNLDIPSTTTTSTSKGSISPTQSSESIVLPELKPITHDPLVTSNNSSSTLKVNQPIQHTNSSSKLNVIVSTPQTTQTTENNVNNTNTNTTTTNNNNNNNNNNNNNNNNNNNNNNNNNNNNSDVSSPKPTTKSLPPTPPTKKLPPTPPPKPLPPQPTLPQQPTLPPQPNLPPQPNLPPQPNLPPQPNLPPQPNLPQQPDLSQPPPQQQQQPTLDQAPPRPPKPNQDSRSQSFLCISSTVNSTPPTPPPKRIISTHPANTSFIYQPQQYVSSPNINNVPPPLPPPRIKSQAPIQRD
B4: Frabin-GFP: full length Frabin-GFP expressed in Cos7 cells (protein)
chain: MEEIKPASASCVSKEKPSKVSDLISRFEGGSSLSNYSDLKKESAVNLNAPRTPGRHGLTTTPQQKLLSQHLPQRQGNDTDKTQGAQTCVANGVMAAQNQMECEEEKAATLSSDTSIQASEPLLDTHIVNGERDETATAPASPTTDSCDGNASDSSYRTPGIGPVLPLEERGAETETKVQERENGESPLELEQLDQHHEMKETNEQKLHKIANELLLTERAYVNRLDLLDQVFYCKLLEEANRGSFPAEMVNKIFSNISSINAFHSKFLLPELEKRMQEWETTPRIGDILQKLAPFLKMYGEYVKGFDNAMELVKNMTERIPQFKSVVEEIQKQKICGSLTLQHHMLEPVQRIPRYEMLLKDYLRKLPPDSLDWNDAKKSLEIISTAASHSNSAIRKMENLKKLLEIYEMLGEEEDIVNPSNELIKEGQILKLAARNTSAQERYLFLFNNMLLYCVPKFSLVGSKFTVRTRVGIDGMKIVETQNEEYPHTFQVSGKERTLELQASSAQDKEEWIKALQETIDAFHQRHETFRNAIAKDNDIHSEVSTAELGKRAPRWIRDNEVTMCMKCKEPFNALTRRRHHCRACGYVVCWKCSDYKAQLEYDGGKLSKVCKDCYQIISGFTDSEEKKRKGILEIESAEVSGNSVVCSFLQYMEKSKPWQKAWCVIPKQDPLVLYMYGAPQDVRAQATIPLLGYVVDEMPRSADLPHSFKLTQSKSVHSFAADSEELKQKWLKVILLAVTGETPGGPNEHPATLDDHPEPKKKSEC
modifications: left off: GFP, end not stated, kept

Columns and labels:
[1] = tested on: endogenous OCRL (mouse brain extracts); experiment: GST-F&H peptide pull down of endogenous OCRL from mouse brain extracts; format: binding; conditions: GST fusions of 13 amino acid F&H motif peptides, Ses2 and APPL1 as positive controls
[2] = tested on: human OCRL ASHRhoGAP domain; experiment: Peptide array overlay with GST-hOCRL-ASHRhoGAP; format: binding; conditions: summary statement, test not specified at the place
[3] = tested on: F&H surface of Dd5P4 (GFP-Dd5P4 WT vs W620A); experiment: GFP immunoprecipitation and mass spectrometry of GFP-Dd5P4 interactors; format: binding, Dictyostelium discoideum; conditions: triplicate GFP immunoprecipitates; Dd5P4- cells expressing GFP-Dd5P4 WT vs W620A; label-free quantitation
How it was run: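 Cells were grown to 80% confluency in HL5 (glucose, vitamins, trace elements), with fusion strains under 5 µg/ml G418. Lysis buffer: 20 mM Tris pH 8, 10% glycerol, 100 mM NaCl, 1 mM EDTA, 1 mM DTT. Untransfected WT cells served as negative control. Beads were digested overnight with trypsin at 37°C, then StageTip-desalted. C18 nanoLC used a 95-min 5–30% acetonitrile gradient into a Q Exactive, with data-dependent top-10 MS/MS.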

[4] = tested on: endogenous OCRL (Cos7 cells); experiment: Frabin-GFP anti-GFP co-immunoprecipitation with endogenous OCRL in Cos7 cells; format: binding; conditions: full length Frabin-GFP, GFP-trap beads, Western blot
How it was run: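 Frabin-GFP expressed in Cos7 cells by nucleofection, then pulled down on GFP-trap beads and washed extensively. Western blot detected Frabin-GFP with anti-GFP antibody and endogenous OCRL with mouse anti-human OCRL antibody.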

Molecule | enrichment in GFP-Dd5P4 immunoprecipitates [3] | also measured
AFHQRHETFRNAI* [Frabin] | – | enrichment of endogenous OCRL by GST-F&H peptide [1]: specifically enriched endogenous OCRL; strength of Frabin F&H peptide interaction with OCRL [2]: strong
DDB_G0284853: mycBP2/Highwire-like protein of D. discoideum | specifically enriched in precipitates from GFP-Dd5P4-expressing cells versus negative control precipitates, but not in precipitates from GFP-Dd5P4^W620A-expressing cells | –
B1 | specifically enriched in precipitates from GFP-Dd5P4-expressing cells versus negative control precipitates, but not in precipitates from GFP-Dd5P4^W620A-expressing cells | –
B2 | specifically enriched in precipitates from GFP-Dd5P4-expressing cells versus negative control precipitates, but not in precipitates from GFP-Dd5P4^W620A-expressing cells | –
B3 | specifically enriched in precipitates from GFP-Dd5P4-expressing cells versus negative control precipitates, but not in precipitates from GFP-Dd5P4^W620A-expressing cells | –
B4 | – | coprecipitation of endogenous OCRL with Frabin-GFP [4]: weak but specific interaction with endogenous OCRL; also recorded: weak, albeit specific, coprecipitation with OCRL
